Source: PMC6448791 (Journal of natural products, 2017)
Several values for one entry are separate records, joined by “and”; a condition that tells them apart may be missing. Identical values can stand only once. Like-named read-outs stand apart in the source and are kept apart here.

Tests used:
rabbit erythrocytes = assay: Hemolytic assay; assay type: cell-based; settings: for HD50 (concentration inducing 50% of erythrocyte hemolysis): 37 °C, 60 min, PBS pH 7.4; for fold lower hemolytic toxicity than 1: HD50 relative to compound 1, rabbit erythrocytes
[1] = tested on: SMMC-771 (hepatocellular carcinoma); assay: MTT cytotoxicity assay, SMMC-7721; assay type: cell-based, human
How it was run: (§1)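 Cells kept in RPMI-1640 with 10% FBS, penicillin and streptomycin at 37 °C under 5% CO2. Seeded at 5 × 10^4 cells/mL and pre-incubated 24 h. Exposed to test compound at preset concentrations for 48 h. MTT (0.5 mg/mL) added for 4 h, formazan dissolved in DMSO, A490 read. Inhibition % = (ODc − ODt)/ODc × 100. Cisplatin as positive control.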

[2] = tested on: BGC-823 (gastric carcinoma); assay: MTT cytotoxicity assay, BGC-823; assay type: cell-based, human
How it was run: as §1

[3] = tested on: PARP, pro-caspase-3, pro-caspase-9, pro-caspase-8; assay: Western blot of apoptosis-related proteins; assay type: cell-based
How it was run: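 A549 cells treated with test compound for 24 h beside untreated control. Lysed in 100 mM Tris-Cl pH 6.8, 4% SDS, 20% glycerol, 200 mM β-mercaptoethanol, 1 mM PMSF plus aprotinin, then spun 12000g for 15 min at 4 °C. Protein measured by BCA, run on 10–15% SDS-PAGE and moved to PVDF. Primary antibodies overnight at 4 °C, HRP secondary, ECL detection; lamin A probed.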

[4] = tested on: all five tested human cancer cell lines; assay: SRB cytotoxicity, all five tested human cancer cell lines; assay type: cell-based; settings: read-out: IC50 against all five tested human cancer cell lines
How it was run: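 ATCC-sourced lines grown in RPMI-1640 with 10% FBS at 37 °C, 5% CO2. Seeded at 3–5 × 10^3 cells/well in medium already containing graded test compound, then 72 h exposure. Fixed with cold 50% TCA for 30 min, stained with 0.04% SRB for 30 min, bound dye taken up in 10 mM Tris base, A515 read.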

[5] = tested on: A549 human lung cancer cell line; assay: SRB cytotoxicity assay, A549; assay type: cell-based
erythrocytes = settings: cited from earlier work
[6] = Homo sapiens, SMMC-7721, read-out: IC50 SMMC-771
[7] = Homo sapiens, BGC-823, read-out: IC50 BGC-823
[8] = 24 h treatment, compared to controls
[9] = as the concentration of 14 increased

Row | Molecule | HD50 (concentration inducing 50% of erythrocyte hemolysis) (rabbit erythrocytes; rabbit erythrocytes) | IC50 [1, 6] [µM] | IC50 [2, 7] [µM] | further results
1 | C[C@@H]1O[C@@H](O[C@H]2[C@H](O[C@H]3CC[C@@]4(C)[C@@H](CC[C@]5(C)[C@@H]4C(=O)C=C4[C@@H]6CC(C)(C)CC[C@]6(C(=O)O)CC[C@]45C)[C@]3(C)CO)OC[C@H](O[C@@H]3O[C@H](CO)[C@@H](O)[C@H](O)[C@H]3O)[C@@H]2O)[C@H](O)[C@H](O)[C@H]1O [compound 4, 3β,23-Dihydroxy-11-oxo-olean-12-en-28-oic acid-3-O-α-L-rhamnopyranosyl-(1→2)-[β-D-gluco-pyranosyl-(1→4)]-α-L-arabinopyranoside] | 239 µM and 239 ± 22.2 µM | > 10 | > 10 | –
2 | C[C@@H]1O[C@@H](O[C@H]2[C@H](O[C@H]3CC[C@@]4(C)[C@@H](CC[C@]5(C)[C@@H]4C(=O)C=C4[C@@H]6CC(C)(C)CC[C@]6(C(=O)NCC(=O)O)CC[C@]45C)[C@]3(C)CO)OC[C@H](O[C@@H]3O[C@H](CO)[C@@H](O)[C@H](O)[C@H]3O)[C@@H]2O)[C@H](O)[C@H](O)[C@H]1O [compound 7, 3β,23-Dihydroxy-11-oxo-olean-12-en-28-(glycine)oic acid-3-O-α-L-rhamnopyranosyl-(1→2)-[β-D-glucopyranosyl-(1→4)]-α-L-arabinopyranoside] | 290−308 μM and 290 ± 27.0 μM | > 10 | > 10 | –
3 | C[C@@H]1O[C@@H](O[C@H]2[C@H](O[C@H]3CC[C@@]4(C)[C@@H](CC[C@]5(C)[C@@H]4CC(=O)[C@@H]4[C@@H]6CC(C)(C)CC[C@]6(C(=O)O)CC[C@]45C)[C@]3(C)CO)OC[C@H](O[C@@H]3O[C@H](CO)[C@@H](O)[C@H](O)[C@H]3O)[C@@H]2O)[C@H](O)[C@H](O)[C@H]1O [compound 9, 3β,23-Dihydroxy-12-oxo-olean-28-oic acid-3-O-a-L-rhamnopyranosyl-(1→2)-[β-D-glucopyranosyl-(1→4)]-a-L-arabinopyranoside] | 73.1 µM and 73.1 ± 9.0 µM | > 10 | > 10 | fold lower hemolytic toxicity than 1 (rabbit erythrocytes): at least 10 fold
4 | C[C@@H]1O[C@@H](O[C@H]2[C@H](O[C@H]3CC[C@@]4(C)[C@@H](CC[C@]5(C)[C@@H]4CC(=O)[C@]46OC(=O)[C@@]7(CCC(C)(C)C[C@H]74)CC[C@@]56C)[C@]3(C)CO)OC[C@H](O[C@@H]3O[C@H](CO)[C@@H](O)[C@H](O)[C@H]3O)[C@@H]2O)[C@H](O)[C@H](O)[C@H]1O [compound 10, 3β,23-Dihydroxy-12-oxo-olean-28-oic acid-28,13β-lactone-3-O-α-L-rhamnopyranosyl-(1→2)-[β-D-glucopyranosyl-(1→4)]-α-L-arabinopyranoside] | 290 μM and 290−308 μM and 290 ± 25.5 μM | > 10 | > 10 | fold lower hemolytic toxicity than 1 (rabbit erythrocytes): ~50 fold
5 | C[C@@H]1O[C@@H](O[C@H]2[C@H](O[C@H]3CC[C@@]4(C)[C@@H](CC[C@]5(C)[C@@H]4C[C@H](O)[C@]46OC(=O)[C@@]7(CCC(C)(C)C[C@H]74)CC[C@]65C)[C@]3(C)CO)OC[C@H](O[C@@H]3O[C@H](CO)[C@@H](O)[C@H](O)[C@H]3O)[C@@H]2O)[C@H](O)[C@H](O)[C@H]1O [compound 11, 33β,12α,23-Trihydroxyolean-28-oic acid 28,13β-lactone-3-O-α-3L3-rhamnopyranosyl-(1→32)-[β-3D3-glucopyranosyl-(1→34)]-α-3L3-arabinopyranoside] | 308 μM and 290−308 μM and 308 ± 24.2 μM | > 10 | > 10 | fold lower hemolytic toxicity than 1 (rabbit erythrocytes): ~50 fold
6 | CC(=O)OC[C@@]1(C)[C@@H]2CC[C@]3(C)[C@H](CC=C4[C@@H]5CC(C)(C)CC[C@]5(C(=O)O)CC[C@]43C)[C@@]2(C)CC[C@@H]1OC(C)=O [compound 12, 3β,23-Diacetoxyolean-12-en-28-oic acid] | >500 µM | – | – | –
7 | CCOC(=O)CNC(=O)[C@]12CCC(C)(C)C[C@H]1C1=CC[C@@H]3[C@@]4(C)CC[C@H](OC(C)=O)[C@@](C)(COC(C)=O)[C@@H]4CC[C@@]3(C)[C@]1(C)CC2 [compound 13, 3β,23-Diacetoxyolean-12-en-N-[glycineethyl ester]-28-formamide] | >500 µM | – | – | –
8 | CCOC(=O)CCCNC(=O)[C@]12CCC(C)(C)C[C@H]1C1=CC[C@@H]3[C@@]4(C)CC[C@H](OC(C)=O)[C@@](C)(COC(C)=O)[C@@H]4CC[C@@]3(C)[C@]1(C)CC2 [compound 14, 3β,23-Diacetoxyolean-12-en-N-[4-aminobutanoic acid ethyl ester]-28-formamide] | >500 µM | – | – | expression of pro-caspase-3 [3, 8]: decreased; expression of pro-caspase-8 [3, 8]: decreased; expression of pro-caspase-9 [3, 8]: decreased; expression of PARP [3, 9]: decreased; expression of cleaved PARP [3, 9]: increased; IC50 [4]: 2.8 to 8.6 µM
9 | CCOC(=O)CCCCCNC(=O)[C@]12CCC(C)(C)C[C@H]1C1=CC[C@@H]3[C@@]4(C)CC[C@H](OC(C)=O)[C@@](C)(COC(C)=O)[C@@H]4CC[C@@]3(C)[C@]1(C)CC2 [compound 15, 3β,23-Diacetoxyolean-12-en-N-[6-aminocaproic acid ethyl ester]-28-formamide] | >500 µM | – | – | –
10 | CC1(C)CC[C@]2(C(=O)NCC(=O)O)CC[C@]3(C)C(=CC[C@@H]4[C@@]5(C)CC[C@H](O)[C@@](C)(CO)[C@@H]5CC[C@]43C)[C@@H]2C1 [compound 16, 3β,23-Dihydroxyolean-12-en-28-(glycine)oic acid amide] | >500 µM | – | – | –
11 | CC1(C)CC[C@]2(C(=O)NCCCC(=O)O)CC[C@]3(C)C(=CC[C@@H]4[C@@]5(C)CC[C@H](O)[C@@](C)(CO)[C@@H]5CC[C@]43C)[C@@H]2C1 [compound 17, 3β,23-Dihydroxyolean-12-en-28-(4-aminobutanoic acid)oic acid amide] | >500 µM | – | – | –
12 | CC1(C)CC[C@]2(C(=O)NCCCCCC(=O)O)CC[C@]3(C)C(=CC[C@@H]4[C@@]5(C)CC[C@H](O)[C@@](C)(CO)[C@@H]5CC[C@]43C)[C@@H]2C1 [compound 18, 3β,23-Dihydroxyolean-12-en-28-(6-aminocaproic acid)oic acid amide] | >500 µM | – | – | –
13 | CC1(C)CC[C@]2(C(=O)O)CC[C@]3(C)C(=CC[C@@H]4[C@@]5(C)CC[C@H](O)[C@@](C)(CO)[C@@H]5CC[C@]43C)[C@@H]2C1 [hederagenin, reference compound] | >200 µM | – | – | cytotoxicity toward A549 cancer cells (in words) [5]: inactive; hemolytic toxicity (in words) (rabbit erythrocytes; rabbit erythrocytes): low hemolytic toxicity
14 | hederagenin 3-O-α-L-rhamnopyr-anosyl-(1→2)-[β-D-glucopyranosyl-(1→4)]-α-L-arabinopyrano-side [compound 1] | 6.3 µM and 6.3 ± 0.58 µM | – | – | IC50 ([1]; read-out: IC50 SMMC-771, MTT assay): 4.4 µM; IC50 ([2]; read-out: IC50 BGC-823, MTT assay): 7.2 µM; HD50 (hemolytic toxicity) (erythrocytes): 6.3 µM
